Values after ≈ are worked out from the molar mass of the structure shown. Active and inactive are the calls of the source. The rule behind the calls is not given here.

The test system of assay [1] is Bacillus spizizenii. Description: Antibacterial activity against Bacillus subtilis ATCC 6633 at 30 ug/disk after 12 hrs by paper disk diffusion assay. The settings on record: for zone of inhibition at 30 µg/disc: ATCC 6633, 12 h, read-out: DIZ. It counts as functional. Summed up: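 Test compounds dissolved in MeOH and applied to paper disks at 30 μg/disk against Bacillus subtilis. Read-out is the diameter of the zone of complete growth inhibition.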

The test system of another assay is Pseudomonas aeruginosa. The experiment in a line: Antibacterial activity against Pseudomonas aeruginosa ATCC 27853 after 24 hrs by broth microdilution method. Type of assay: functional. The settings on record: ATCC 27853, 24 h.
Another assay has as its system Escherichia coli. The experiment in a line: Antibacterial activity against Escherichia coli ATCC 25922 after 24 hrs by broth microdilution method. It counts as functional. The settings on record: ATCC 25922, 24 h.
Another assay has as its system Micrococcus luteus. Description: Antibacterial activity against Micrococcus luteus ATCC 9341 after 24 hrs by broth microdilution method. Type of assay: functional. The settings on record: ATCC 9341, 24 h.
Assay [2] can be described thus: Inhibition of Escherichia coli RNA polymerase after 1 hr by fluorescence assay. Summed up: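 Assay uses E. coli RNA polymerase. IC50 is taken from three independent dose–response curves, each point measured in duplicate, and reported as mean ± SEM.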
The test system of another assay is Enterococcus faecalis. Description: Antibacterial activity against Enterococcus faecalis ATCC 29212 after 24 hrs by broth microdilution method. Type of assay: functional. The note with it: ATCC 29212, 24 h.
For another assay, the system named is Serratia marcescens. The experiment in a line: Antibacterial activity against Serratia marcescens ATCC 13880 after 24 hrs by broth microdilution method. The settings on record: ATCC 13880, 24 h. It counts as functional.
In a further assay the test system is Staphylococcus aureus. Description: Antibacterial activity against Staphylococcus aureus ATCC 29213 after 24 hrs by broth microdilution method. Type of assay: functional. The settings on record: ATCC 29213, 24 h.
Another assay deals with Candida albicans. Description: Antifungal activity against Candida albicans ATCC 10231 after 48 hrs by broth microdilution method. The note with it: ATCC 10231, 48 h. It counts as functional.
Assay [3] has as its system Bacillus spizizenii. The experiment in a line: Antibacterial activity against Bacillus subtilis ATCC 6633 after 24 hrs by broth microdilution method. It counts as functional. The note with it: ATCC 6633, 24 h.

Take `CCC(=O)c1c(O)cc(CCCC(=O)Nc2c3sscc-3[nH]c2=O)oc1=O`: the “diameter of the inhibition zone (DIZ)” value in the assay with Bacillus spizizenii [1] is “inactive”.
In the case of `CCCC/C(C)=C/C=C(\C)C(=O)c1c(O)cc(C(C)CC/C=C/NC(=O)OC)oc1=O` (racemic), the “diameter of the inhibition zone (DIZ)” value in the assay with Bacillus spizizenii [1] was “Active”.
`O=C(CCCCCCCO)Nc1c2sscc-2[nH]c1=O`: the zone of inhibition at 30 µg/disc with Bacillus spizizenii [1] came out at 9 mm.
Consider `CCCCCCCCC(=O)c1c(O)cc(C)oc1=O`, for which the minimal inhibitory concentration (MIC) came to 128 mg/L (≈ 481 µM) with Pseudomonas aeruginosa; 128 mg/L (≈ 481 µM) against Escherichia coli; 2 mg/L (≈ 7.51 µM) in the assay with Micrococcus luteus; 4 mg/L (≈ 15 µM) in the assay with Enterococcus faecalis; 128 mg/L (≈ 481 µM) against Serratia marcescens; 8 mg/L (≈ 30 µM) against Staphylococcus aureus. The MIC in the assay with Candida albicans turned out to be 64 mg/L (≈ 240 µM); with Bacillus spizizenii [3], 8 mg/L (≈ 30 µM). This compound registered an IC50 in assay [2] greater than 2000 µM. Further, the zone of inhibition at 30 µg/disc in the assay on Bacillus spizizenii [1] was determined as 12 mm.
Take `CO[C@H]1/C=C/O[C@@]2(C)Oc3c(C)c(O)c4c(O)c(c(/C=N/N5CCN(C)CC5)c(O)c4c3C2=O)NC(=O)/C(C)=C\C=C\[C@H](C)[C@H](O)[C@@H](C)[C@@H](O)[C@@H](C)[C@H](OC(C)=O)[C@@H]1C` [RIFAMPIN]: the MIC with Pseudomonas aeruginosa was 32 mg/L (≈ 38.9 µM); against Escherichia coli, 8 mg/L (≈ 9.72 µM); with Micrococcus luteus, no more than 0.125 mg/L; in the assay with Enterococcus faecalis, 1 mg/L (≈ 1.22 µM); in the assay with Serratia marcescens, 32 mg/L (≈ 38.9 µM); in the assay with Staphylococcus aureus, 0.5 mg/L (≈ 0.608 µM). Besides, the MIC in the assay on Candida albicans was no less than 256 mg/L; with Bacillus spizizenii [3], no more than 0.125 mg/L. Half-maximal inhibition in assay [2] (IC50) was put at 0.08 µM. Moreover, the zone of inhibition at 30 µg/disc in the assay with Bacillus spizizenii [1] was determined as 25 mm.
Regarding `Cc1cc(O)c(C(=O)CCCCCCC(=O)Nc2c3sscc-3[nH]c2=O)c(=O)o1`, the zone of inhibition at 30 µg/disc in the assay on Bacillus spizizenii [1] worked out at 11 mm.
In assay [2], `CCCC/C(C)=C/C=C(\C)C(=O)c1c(O)cc([C@H](C)CC/C=C/NC(=O)OC)oc1=O` [MYXOPYRONIN B] yielded an IC50 of 24 µM.
Take `Cc1cc(O)c(C(=O)NCCCCCCC(=O)Nc2c3sscc-3[nH]c2=O)c(=O)o1`: the “diameter of the inhibition zone (DIZ)” value in the assay on Bacillus spizizenii [1] was “Active”.
As to `C=CCCCc1cc(O)c(C(=O)CCCCCCC(=O)Nc2c3sscc-3[nH]c2=O)c(=O)o1`, the zone of inhibition at 30 µg/disc in the assay on Bacillus spizizenii [1] turned out to be 10 mm.
Turning to `Cc1cc(O)c(C(=O)CCCCCCC(=O)O)c(=O)o1`, in the assay with Bacillus spizizenii [1], the “diameter of the inhibition zone (DIZ)” value was “inactive”.
Regarding `C=CCCCc1cc(O)c(C(=O)CCCCCCC(=O)O)c(=O)o1`, the “diameter of the inhibition zone (DIZ)” value in the assay with Bacillus spizizenii [1] was “inactive”.
Regarding `CCCCCCCCC(=O)c1c(O)cc(CCCCCC(=O)Nc2c3sscc-3[nH]c2=O)oc1=O`, the zone of inhibition at 30 µg/disc in the assay with Bacillus spizizenii [1] was 9 mm.
Turning to `Cc1cc(O)c(C(=O)CCCCC(=O)Nc2c3sscc-3[nH]c2=O)c(=O)o1`, the MIC in the assay with Pseudomonas aeruginosa was determined as 64 mg/L (≈ 157 µM); in the assay with Escherichia coli it was 128 mg/L (≈ 313 µM); with Micrococcus luteus, 8 mg/L (≈ 19.6 µM); in the assay on Enterococcus faecalis, 16 mg/L (≈ 39.2 µM); in the assay with Serratia marcescens it was 128 mg/L (≈ 313 µM); in the assay with Staphylococcus aureus, 64 mg/L (≈ 157 µM). Also, the MIC in the assay with Candida albicans is 128 mg/L (≈ 313 µM); in the assay with Bacillus spizizenii [3], 64 mg/L (≈ 157 µM). The compound also yielded an IC50 in assay [2] greater than 2000 µM. The zone of inhibition at 30 µg/disc in the assay on Bacillus spizizenii [1] amounted to 14 mm.
Regarding `Cc1cc(O)c(C(=O)CCCCCCC(=O)NC2=C3SS(=O)(=O)C=C3NC2=O)c(=O)o1`, in the assay with Bacillus spizizenii [1], the “diameter of the inhibition zone (DIZ)” value is “inactive”.
`CCC(=O)c1c(O)cc(C)oc1=O`: the “diameter of the inhibition zone (DIZ)” value with Bacillus spizizenii [1] is “inactive”.
With `C=CCCCC(=O)c1c(O)cc(C)oc1=O`, the zone of inhibition at 30 µg/disc in the assay with Bacillus spizizenii [1] is 9 mm.
Regarding `Cc1cc(O)c(C(=O)NCCCCCCC(=O)O)c(=O)o1`, the “diameter of the inhibition zone (DIZ)” value with Bacillus spizizenii [1] is “inactive”.
On to `Cc1cc(O)c(C(=O)CCCCCCCC(=O)Nc2c3sscc-3[nH]c2=O)c(=O)o1`, for which the MIC is 128 mg/L (≈ 284 µM) against Pseudomonas aeruginosa; no less than 256 mg/L with Escherichia coli; 1 mg/L (≈ 2.22 µM) against Micrococcus luteus; 4 mg/L (≈ 8.88 µM) against Enterococcus faecalis; no less than 256 mg/L against Serratia marcescens; 4 mg/L (≈ 8.88 µM) with Staphylococcus aureus. Moreover, the minimum inhibitory concentration (MIC) is no less than 256 mg/L in the assay on Candida albicans and 16 mg/L (≈ 35.5 µM) against Bacillus spizizenii [3]. This compound displayed a half-inhibitory concentration (IC50) in [2] of 14 µM. Besides, the zone of inhibition at 30 µg/disc in the assay with Bacillus spizizenii [1] was 15 mm.
`Cc1cc(O)c(C(=O)CCCCCCCC(=O)N2CCCCC2)c(=O)o1`: in the assay on Bacillus spizizenii [1], the “diameter of the inhibition zone (DIZ)” value is “inactive”.
As to `CCCCCCCCC(=O)c1c(O)cc(CCCCCC(=O)O)oc1=O`, in the assay on Bacillus spizizenii [1], the “diameter of the inhibition zone (DIZ)” value was “Active”.

The values above are taken from ChEMBL document CHEMBL2321743, “Novel hybrid-type antimicrobial agents targeting the switch region of bacterial RNA polymerase” (ACS Med Chem Lett, 2013).
